What was measured:
[1] = target: Cholecystokinin receptor type A (Homo sapiens, UniProt P32238, T117A); assay: Inhibition of CCK-Induced inositol phosphate in Cos-7 cells expressing mutant CCK1R (T117A); type: functional, cell-based
How it was run: (§1)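 Mutant human CCK1R cDNAs were made by site-directed mutagenesis in pRFENeo and sequence-verified. COS-7 cells were transfected by DEAE-dextran. Cells were [3H]inositol-labelled overnight, then LiCl-preincubated and incubated 60 min at 37 °C in pH 7.45 PI buffer with CCK and varying antagonist. Dowex-separated inositol phosphates were counted. IC50 given as mean ± SEM; Fmut = IC50(mutant)/IC50(wild type).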

[2] = test system: Cholecystokinin receptor type A (Homo sapiens), P32238 [UNDEFINED MUTATION]
[3] = test system: Cholecystokinin receptor type A (Homo sapiens), P32238 [UNDEFINED MUTATION]; remark: listed apart in the source
[4] = target: Cholecystokinin receptor type A (Homo sapiens, UniProt P32238, I329A); assay: Inhibition of CCK-induced inositol phosphate in Cos-7 cells expressing mutant CCK1R (I329A); type: functional, cell-based; how it was run: as §1
Sequence of Cholecystokinin receptor type A (Homo sapiens, UniProt P32238, I329A) (P32238 whole entry I329A): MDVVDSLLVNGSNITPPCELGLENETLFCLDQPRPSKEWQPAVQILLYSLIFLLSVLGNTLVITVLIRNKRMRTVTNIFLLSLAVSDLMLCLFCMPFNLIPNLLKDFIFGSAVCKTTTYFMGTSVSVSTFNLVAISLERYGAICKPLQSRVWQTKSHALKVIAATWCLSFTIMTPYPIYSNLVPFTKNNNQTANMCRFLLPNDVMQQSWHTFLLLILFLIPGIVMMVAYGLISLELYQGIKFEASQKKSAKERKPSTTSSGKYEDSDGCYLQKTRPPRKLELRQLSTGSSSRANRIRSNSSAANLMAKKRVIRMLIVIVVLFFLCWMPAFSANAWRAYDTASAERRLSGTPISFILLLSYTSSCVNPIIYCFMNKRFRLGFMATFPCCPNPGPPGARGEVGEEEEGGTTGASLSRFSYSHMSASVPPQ

[5] = target: Cholecystokinin receptor type A (Homo sapiens, UniProt P32238, F107A); assay: Inhibition of CCK-induced inositol phosphate in Cos-7 cells expressing mutant CCK1R (F107A); type: functional, cell-based; how it was run: as §1
Sequence of Cholecystokinin receptor type A (Homo sapiens, UniProt P32238, F107A) (P32238 whole entry F107A): as the sequence (P32238 whole entry I329A) above, with F107A, A329I counted along it

[6] = target: T1, Gastrin/cholecystokinin type B receptor (Homo sapiens, UniProt P32239); assay: Inhibition of CCK binding to Cos-7 cells expressing human cholecystokinin 2 receptor; type: cell-based
T1 sequence (P32239 whole entry): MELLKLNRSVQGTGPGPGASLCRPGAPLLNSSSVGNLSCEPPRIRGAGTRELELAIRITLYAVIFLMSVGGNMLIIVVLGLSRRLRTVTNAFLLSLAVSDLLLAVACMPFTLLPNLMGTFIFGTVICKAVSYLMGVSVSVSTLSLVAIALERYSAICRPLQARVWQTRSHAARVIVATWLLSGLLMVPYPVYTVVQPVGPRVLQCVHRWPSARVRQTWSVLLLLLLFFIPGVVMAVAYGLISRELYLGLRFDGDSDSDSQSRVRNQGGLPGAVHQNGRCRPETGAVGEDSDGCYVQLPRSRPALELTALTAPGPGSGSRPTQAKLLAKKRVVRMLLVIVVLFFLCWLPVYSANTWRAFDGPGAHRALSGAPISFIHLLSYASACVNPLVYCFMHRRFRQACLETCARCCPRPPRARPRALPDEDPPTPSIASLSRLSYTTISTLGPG
How it was run: (§2)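 COS-7 cells were grown in DMEM with 5% FCS and transiently transfected by DEAE-dextran with 2 µg/plate of human CCK1R or CCK2R cDNA (from pancreas or gallbladder). About 24 h after replating, cells were incubated 60 min at 37 °C in DMEM with 0.1% BSA and 71 pM [125I]BH-(Thr,Nle)CCK-9 plus competitor. Nonspecific binding used 1 µM. IC50 given as mean ± SEM, 3–6 experiments.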

[7] = test system: Cholecystokinin receptor type A (Homo sapiens), P32238 [UNDEFINED MUTATION]; remark: listed apart in the source
[8] = target: T2, Cholecystokinin receptor type A (Homo sapiens, UniProt P32238); assay: Inhibition of CCK binding to Cos-7 cells expressing human cholecystokinin 1 receptor; type: cell-based; how it was run: as §2
T2 sequence (P32238 whole entry): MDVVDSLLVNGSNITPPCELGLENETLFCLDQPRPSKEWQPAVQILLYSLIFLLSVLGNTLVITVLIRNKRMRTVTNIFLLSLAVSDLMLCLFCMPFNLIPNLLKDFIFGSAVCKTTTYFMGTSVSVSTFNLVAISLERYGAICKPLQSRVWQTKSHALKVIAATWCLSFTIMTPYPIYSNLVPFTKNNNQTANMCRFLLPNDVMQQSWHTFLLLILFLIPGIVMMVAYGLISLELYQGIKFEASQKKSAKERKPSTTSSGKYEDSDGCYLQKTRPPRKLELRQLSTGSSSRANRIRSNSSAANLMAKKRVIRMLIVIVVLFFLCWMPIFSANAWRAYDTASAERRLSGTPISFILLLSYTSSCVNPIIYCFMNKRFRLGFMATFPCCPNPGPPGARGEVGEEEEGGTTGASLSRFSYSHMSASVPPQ

[9] = target: Cholecystokinin receptor type A (Homo sapiens, UniProt P32238, R336M); assay: Inhibition of CCK-Induced inositol phosphate in Cos-7 cells expressing mutant CCK1R (R336M); type: functional, cell-based; how it was run: as §1
Sequence of Cholecystokinin receptor type A (Homo sapiens, UniProt P32238, R336M) (P32238 whole entry R336M): as the sequence (P32238 whole entry I329A) above, with A329I, R336M counted along it

[10] = target: T2, Cholecystokinin receptor type A; assay: Inhibition of CCK-Induced inositol phosphate production in Cos-7 cells expressing human CCK1R; type: functional, cell-based
[11] = target: Cholecystokinin receptor type A (Homo sapiens, UniProt P32238, S348A); assay: Inhibition of CCK-Induced inositol phosphate in Cos-7 cells expressing mutant CCK1R (S348A); type: functional, cell-based; how it was run: as §1
Sequence of Cholecystokinin receptor type A (Homo sapiens, UniProt P32238, S348A) (P32238 whole entry S348A): as the sequence (P32238 whole entry I329A) above, with A329I, S348A counted along it

[12] = test system: Cholecystokinin receptor type A (Homo sapiens), P32238 [UNDEFINED MUTATION]; remark: listed apart in the source
[13] = target: Cholecystokinin receptor type A (Homo sapiens, UniProt P32238, I352A); assay: Inhibition of CCK-Induced inositol phosphate in Cos-7 cells expressing mutant CCK1R (I352A); type: functional, cell-based; how it was run: as §1
Sequence of Cholecystokinin receptor type A (Homo sapiens, UniProt P32238, I352A) (P32238 whole entry I352A): as the sequence (P32238 whole entry I329A) above, with A329I, I352A counted along it

[14] = test system: Cholecystokinin receptor type A (Homo sapiens), P32238 [UNDEFINED MUTATION]; remark: listed apart in the source
[15] = test system: Cholecystokinin receptor type A (Homo sapiens), P32238 [UNDEFINED MUTATION]; remark: listed apart in the source
[16] = target: Cholecystokinin receptor type A (Homo sapiens, UniProt P32238, M195L); assay: Inhibition of CCK-Induced inositol phosphate in Cos-7 cells expressing mutant CCK1R (M195L); type: functional, cell-based; how it was run: as §1
Sequence of Cholecystokinin receptor type A (Homo sapiens, UniProt P32238, M195L) (P32238 whole entry M195L): as the sequence (P32238 whole entry I329A) above, with M195L, A329I counted along it

[17] = target: Cholecystokinin receptor type A (Homo sapiens, UniProt P32238, I329F); assay: Inhibition of CCK-Induced inositol phosphate in Cos-7 cells expressing mutant CCK1R (I329F); type: functional, cell-based; how it was run: as §1
Sequence of Cholecystokinin receptor type A (Homo sapiens, UniProt P32238, I329F) (P32238 whole entry I329F): as the sequence (P32238 whole entry I329A) above, with A329F counted along it

[18] = target: T3, Cholecystokinin receptor type A (Rattus norvegicus, UniProt P30551); assay: Inhibition of 71 pM [125I]BH-(Thr,Nle)CCK-9 binding to rat cholecystokinin 1 receptor
T3 sequence (P30551 whole entry): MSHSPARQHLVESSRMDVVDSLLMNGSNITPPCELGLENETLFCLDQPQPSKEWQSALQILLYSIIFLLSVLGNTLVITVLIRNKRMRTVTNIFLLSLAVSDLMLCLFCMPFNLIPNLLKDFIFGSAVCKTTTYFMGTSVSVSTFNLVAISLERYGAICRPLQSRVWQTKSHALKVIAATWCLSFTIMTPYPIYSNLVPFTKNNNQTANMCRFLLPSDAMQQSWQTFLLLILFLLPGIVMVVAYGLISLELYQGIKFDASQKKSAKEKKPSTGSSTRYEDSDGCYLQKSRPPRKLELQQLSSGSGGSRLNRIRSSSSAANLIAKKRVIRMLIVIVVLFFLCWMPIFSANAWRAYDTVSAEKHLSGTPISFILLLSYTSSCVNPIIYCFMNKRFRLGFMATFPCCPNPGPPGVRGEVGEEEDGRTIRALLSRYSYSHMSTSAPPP

[19] = test system: Cholecystokinin receptor type A (Homo sapiens), P32238 [UNDEFINED MUTATION]; remark: listed apart in the source
[20] = test system: Cholecystokinin receptor type A (Homo sapiens), P32238 [UNDEFINED MUTATION]; remark: listed apart in the source
[21] = target: Cholecystokinin receptor type A (Homo sapiens, UniProt P32238, R197M); assay: Inhibition of CCK-Induced inositol phosphate in Cos-7 cells expressing mutant CCK1R (R197M); type: functional, cell-based; how it was run: as §1
Sequence of Cholecystokinin receptor type A (Homo sapiens, UniProt P32238, R197M) (P32238 whole entry R197M): as the sequence (P32238 whole entry I329A) above, with R197M, A329I counted along it

[22] = test system: Cholecystokinin receptor type A (Homo sapiens), P32238 [UNDEFINED MUTATION]; remark: listed apart in the source
[23] = target: Cholecystokinin receptor type A (Homo sapiens, UniProt P32238, S342A); assay: Inhibition of CCK-Induced inositol phosphate in Cos-7 cells expressing mutant CCK1R (S342A); type: functional, cell-based; how it was run: as §1
Sequence of Cholecystokinin receptor type A (Homo sapiens, UniProt P32238, S342A) (P32238 whole entry S342A): as the sequence (P32238 whole entry I329A) above, with A329I, S342A counted along it

[24] = test system: Cholecystokinin receptor type A (Homo sapiens), P32238 [UNDEFINED MUTATION]; remark: listed apart in the source
[25] = target: T4, Gastrin/cholecystokinin type B receptor (Rattus norvegicus, UniProt P30553); assay: Inhibition of 71 pM [125I]BH-(Thr,Nle)CCK-9 binding to rat cholecystokinin 2 receptor
T4 sequence (P30553 whole entry): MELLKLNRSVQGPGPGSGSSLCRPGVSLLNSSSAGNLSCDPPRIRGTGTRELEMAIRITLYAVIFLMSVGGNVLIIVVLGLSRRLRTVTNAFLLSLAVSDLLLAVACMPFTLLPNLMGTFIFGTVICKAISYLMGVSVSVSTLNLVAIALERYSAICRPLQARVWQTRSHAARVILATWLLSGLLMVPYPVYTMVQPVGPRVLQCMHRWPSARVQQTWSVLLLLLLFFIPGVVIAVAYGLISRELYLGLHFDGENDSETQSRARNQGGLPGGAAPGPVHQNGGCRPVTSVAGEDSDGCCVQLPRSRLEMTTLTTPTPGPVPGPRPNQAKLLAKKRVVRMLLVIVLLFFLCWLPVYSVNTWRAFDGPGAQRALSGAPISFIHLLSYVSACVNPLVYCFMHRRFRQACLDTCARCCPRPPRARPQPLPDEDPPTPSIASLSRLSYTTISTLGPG

Sequence of Cholecystokinin receptor type A (Homo sapiens, UniProt P32238, T117A) (P32238 whole entry T117A): as the sequence (P32238 whole entry I329A) above, with T117A, A329I counted along it

| Compound | IC50 [1] [nM] | Fmut [2] | Fmut [3] | IC50 [4] [nM] | IC50 [5] [nM] | IC50 [6] [nM] | Fmut [7] | IC50 [8] [nM] | IC50 [9] [nM] | IC50 [10] [nM] | IC50 [11] [nM] | Fmut [12] | IC50 [13] [nM] | Fmut [14] | Fmut [15] | IC50 [16] [nM] | IC50 [17] [nM] | Fmut [19] | Fmut [20] | IC50 [21] [nM] | further results |
| --- | --- | --- | --- | --- | --- | --- | --- | --- | --- | --- | --- | --- | --- | --- | --- | --- | --- | --- | --- | --- | --- |
| CC(C)(C)OC(=O)N[C@@H](Cc1c[nH]c2ccccc12)C(=O)N[C@@H]1CCCN2C(=O)N(Cc3ccccc3)C(=O)C[C@@H]12 [IQM-95333] |  |  |  |  |  |  |  |  |  |  |  |  |  |  |  |  |  |  |  |  | IC50 [25]: > 10000 nM |
| CC(C)(C)OC(=O)N[C@@H](Cc1c[nH]c2ccccc12)C(=O)N[C@@H]1CCCN2C(=O)N(c3ccccc3)C(=O)C[C@@H]12 | 71.6 | 1.9 | 125 | 1110 | 23.3 | > 10000 | 0.7 | 5.2 | 4860 | 35.8 | 36.6 | 0.7 | 2290 | 65.5 | 30.8 | 35.2 | 514 | 14.3 | 0.4 | 23 | Fmut [22]: 0.8; IC50 [23]: 33.2 nM; Fmut [24]: 1.2 |
| CC(C)(C)OC(=O)N[C@@H](Cc1c[nH]c2ccccc12)C(=O)N[C@H]1CCCN2C(=O)N(Cc3ccccc3)C(=O)C[C@@H]12 |  |  |  |  |  | 6020 |  | 6850 |  | 20900 |  |  |  |  |  |  |  |  |  |  |  |

More lines, main results first:

| IC50 [1] [nM] | Fmut [2] | Fmut [3] | IC50 [4] [nM] | IC50 [5] [nM] | IC50 [6] [nM] | Fmut [7] | IC50 [8] [nM] | IC50 [9] [nM] | IC50 [10] [nM] | IC50 [11] [nM] | Fmut [12] | IC50 [13] [nM] | Fmut [14] | Fmut [15] | IC50 [16] [nM] | IC50 [17] [nM] | Fmut [19] | Fmut [20] | IC50 [21] [nM] | Compound | further results |
| --- | --- | --- | --- | --- | --- | --- | --- | --- | --- | --- | --- | --- | --- | --- | --- | --- | --- | --- | --- | --- | --- |
| 24.9 | 2 | 40.1 | 9.3 | 26.8 | > 10000 | 0.9 | 2.1 | 582 | 8.8 | 3.6 | 3 | 227 | 21.2 | 1 | 5.2 | 801 | 90.8 | 0.2 | 8.9 | CC(C)(C)OC(=O)N[C@@H](Cc1c[nH]c2ccccc12)C(=O)N[C@@H]1CCCN2C(=O)N(c3cccc4ccccc34)C(=O)C[C@@H]12 | IC50 [18]: 0.59 nM; Fmut [22]: 0.7; IC50 [23]: 7.9 nM; Fmut [24]: 0.5 |
| 28.4 | 1.6 | 138 | 129 | 31.5 | > 10000 | 0.4 | 3.8 | 2060 | 7.3 | 5.7 | 4.6 | 831 | 61.6 | 6.6 | 5.8 | 183 | 24.9 | 0.3 | 11.8 | CC(C)(C)OC(=O)N[C@@H](Cc1c[nH]c2ccccc12)C(=O)N[C@@H]1CCCN2C(S)N(Cc3ccccc3)C(=O)C[C@@H]12 (some centres undefined) | Fmut [22]: 0.8; IC50 [23]: 27.5 nM; Fmut [24]: 0.2 |
